This is an account of results in ChEMBL document CHEMBL4049461, “Double-Winged 3-Hydroxypyrimidine-2,4-diones: Potent and Selective Inhibition against HIV-1 RNase H with Significant Antiviral Activity” (J Med Chem, 2017).

A value given as a limit tells only on which side of the number the result lay.

Data set [1] can be described thus: Inhibition of recombinant full length HIV1 reverse transcriptase RNase H domain using RNA/DNA duplex substrate HTS1 assessed as reduction in internal cleavage of RNA strand by fluoresence assay. Set-up: species or system Human immunodeficiency virus 1. In short, it runs like this:
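Full-length HIV RT incubated with fluorescein/Dabcyl-labelled 18-mer RNA/DNA duplex HTS-1, which reports non-specific internal RNA cleavage, across a compound concentration series. Dose-response data fitted by nonlinear regression to logistic curves. IC50 given as mean ± SD from at least two independent experiments.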

Data set [2] can be described thus: Inhibition of recombinant full length HIV1 reverse transcriptase polymerase domain assessed as decrease in extension of 18 nucleotide DNA primer annealed to 100 nucleotide DNA template after 30 mins. Set-up: species or system Human immunodeficiency virus 1. The method, boiled down: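 20 nM RT, 40 nM 18-nt primer annealed to 100-nt DNA template, and 10 μM dNTPs in 50 mM Tris pH 7.8, 50 mM NaCl, 1% DMSO, with increasing compound concentrations. Reactions started with 6 mM MgCl2, run 30 min at 37 °C, and stopped with 100 mM EDTA.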

A short description of data set [3]: Inhibition of HIV integrase strand transfer activity expressed in Escherichia coli BL21 (DE3) using 5' biotin ATGTGGAAAATCTCTAGCA primer annealed with ACTGCTAGAGATTTTCCACAT 3' Cy5 template preincubated for 10 mins followed by primer/template addition measured after 30 mins by fluorescence assay. Details: species or system Human immunodeficiency virus. The method, boiled down:
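Integrase preincubated 10 min at 25 °C with compound (final 0.13–100 μM, duplicate) in 10 mM HEPES pH 7.5, 10% glycerol, 10 mM MnCl2, 1 mM DTT, 1 μM enzyme. Biotin/Cy5 oligo duplex added; 30 min at 37 °C; EDTA quench.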

For data set [4], the system named is Human immunodeficiency virus 1. Kind of data set: Antiviral activity against HIV1 infected in CD4/CXCR4/CCR5 expressing human P4R5 cells assessed as inhibition of viral replication preincubated with cells for 24 hrs followed by viral infection measured after 48 hrs by beta-galactosidase reporter gene assay. The class given is functional. Conditions: Human immunodeficiency virus 1, P4/R5. The method, boiled down: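 P4R5 indicator cells (CD4, CXCR4, CCR5; HIV LTR-driven β-galactosidase reporter) seeded 4 × 10³/well in DMEM/10% FBS with puromycin (1 μg/mL). Cells lysed, MUG substrate added, fluorescence β-galactosidase readout.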
On the technique in general: A reporter such as luciferase makes a cellular process visible.

Data set [5] can be described thus: Cytotoxicity against human P4R5 cells by MTS assay. It counts as cell-based. For orientation: Tetrazolium assays rely on reduction of a dye to a coloured formazan, in cell work by metabolically active cells.

In the case of `O=C(Nc1ccc(-c2ccccc2)cc1)c1c(NCc2ccccc2)[nH]c(=O)n(O)c1=O`, the values for the IC50 in data set [1], in data set [2] and in data set [3] were 0.12 µM, more than 10 µM and more than 100 µM, respectively. Besides, the EC50 in data set [4] stood at 15 µM. In data set [5], this molecule yielded a CC50 of 54 µM.

In the case of `Cc1ccc(NC(=O)c2c(NCc3ccccc3)[nH]c(=O)n(O)c2=O)cc1`, the figures for the IC50 in data set [1], in data set [2] and in data set [3] were 0.019 µM, 10 µM and 34 µM, respectively. The EC50 in data set [4] is 7.2 µM. Further, in data set [5], the CC50 was 53 µM.

Turning to `O=C(NCc1cccc(Cl)c1F)c1c(Nc2ccc(-c3ccccc3)cc2)[nH]c(=O)n(O)c1=O`, the IC50 in data set [1] was 0.059 µM; in data set [2], more than 10 µM; in data set [3] it was more than 100 µM.

With `O=C(Nc1ccc(F)cc1F)c1c(NCc2ccccc2)[nH]c(=O)n(O)c1=O`, the IC50 in data set [1] is 0.079 µM; in data set [2] it was more than 10 µM; in data set [3] it was 29 µM. The EC50 in data set [4] was more than 20 µM. This molecule also yielded a CC50 in data set [5] of more than 100 µM.

As for `O=C(Nc1ccc(-c2ccccc2)cc1)c1c(Nc2ccc(-c3ccccc3)cc2)[nH]c(=O)n(O)c1=O`, the IC50 was 1 µM in data set [1], 1.8 µM in data set [2] and more than 100 µM in data set [3].

Regarding `O=C(Nc1ccccc1)c1c(NCc2ccccc2)[nH]c(=O)n(O)c1=O`, the IC50 is 0.027 µM in data set [1], more than 10 µM in data set [2] and more than 100 µM in data set [3]. The EC50 in data set [4] was determined as 6.9 µM. In data set [5], it took 52 µM to reach half-maximal cytotoxicity (CC50).

With `O=C(NCc1ccccc1)c1c(NCc2ccc(-c3ccccc3)cc2)[nH]c(=O)n(O)c1=O`, the IC50 is 0.054 µM in data set [1], more than 10 µM in data set [2] and 1.6 µM in data set [3]. In addition, the EC50 in data set [4] was more than 20 µM.

As to `COc1cc2ccccc2cc1/C=N/NC(=O)c1cc(O)c(O)c(O)c1`, the IC50 in data set [1] stood at 0.2 µM; in data set [2], 0.5 µM.

As for `O=C(NCc1cc(F)ccc1F)c1c(Nc2ccc(-c3ccccc3)cc2)[nH]c(=O)n(O)c1=O`, the results for the IC50 in data set [1], in data set [2] and in data set [3] were 0.05 µM, 9.5 µM and more than 100 µM, respectively. In data set [4], the EC50 was 3.7 µM. The molecule also registered a CC50 in data set [5] of more than 100 µM.

Consider `O=C(Nc1cccc2ccccc12)c1c(Nc2ccccc2)[nH]c(=O)n(O)c1=O`, for which the results for the IC50 in data set [1], in data set [2] and in data set [3] were 0.018 µM, 7.7 µM and 3.2 µM, respectively. The EC50 in data set [4] was 11.4 µM. The CC50 in data set [5] worked out at 76.8 µM.

Consider `O=C(NCc1ccc(F)cc1)c1c(Nc2ccc(-c3ccccc3)cc2)[nH]c(=O)n(O)c1=O`, for which the values for the IC50 in data set [1], in data set [2] and in data set [3] were 0.047 µM, more than 10 µM and more than 100 µM, respectively.

For the molecule `O=C(NCc1ccc(-c2ccccc2)cc1)c1c(NCc2ccc(-c3ccccc3)cc2)[nH]c(=O)n(O)c1=O`, the results for the IC50 in data set [1], in data set [2] and in data set [3] were 0.11 µM, more than 10 µM and more than 100 µM, respectively. Moreover, the EC50 in data set [4] was more than 20 µM. The molecule further came in with a CC50 in data set [5] of more than 100 µM.

Regarding `O=C(Nc1ccc(-c2ccccc2)cc1)c1c(NCc2ccc(-c3ccccc3)cc2)[nH]c(=O)n(O)c1=O`, the IC50 is 0.14 µM in data set [1], more than 10 µM in data set [2] and more than 100 µM in data set [3]. The EC50 in data set [4] is more than 20 µM.

For `O=C(NCc1ccccc1)c1c(Nc2ccccc2)[nH]c(=O)n(O)c1=O`, the IC50 in data set [1] was 0.056 µM; in data set [2] it was more than 10 µM; in data set [3], 0.23 µM. In addition, the EC50 in data set [4] was determined as 0.6 µM. This molecule also displayed a CC50 in data set [5] of more than 100 µM.

On to `O=C(Nc1ccc(C(F)(F)F)cc1)c1c(NCc2ccccc2)[nH]c(=O)n(O)c1=O`, for which the values for the IC50 in data set [1], in data set [2] and in data set [3] were 0.041 µM, more than 10 µM and more than 100 µM, respectively. Besides, the EC50 in data set [4] was more than 20 µM. This molecule returned a CC50 in data set [5] of more than 100 µM.

As for `O=C(NCc1ccc(-c2ccccc2)cc1)c1c(NCc2ccccc2)[nH]c(=O)n(O)c1=O`, the figures for the IC50 in data set [1], in data set [2] and in data set [3] were 0.038 µM, more than 10 µM and more than 100 µM, respectively. Besides, in data set [4], the EC50 was more than 20 µM. Besides, the CC50 in data set [5] is more than 100 µM.

As to `O=C(NCc1ccccc1)c1c(Nc2ccc(-c3ccccc3)cc2)[nH]c(=O)n(O)c1=O`, the IC50 in data set [1] is 0.11 µM; in data set [2], more than 10 µM; in data set [3], 23 µM.

As for `O=C(Nc1ccc(F)cc1)c1c(Nc2ccccc2)[nH]c(=O)n(O)c1=O`, the IC50 in data set [1] was 0.004 µM; in data set [2], more than 10 µM; in data set [3] it was 3.1 µM. In addition, the EC50 in data set [4] was 6.1 µM. In addition, the CC50 in data set [5] was found to be 58.4 µM.

Take `CCc1ccc(NC(=O)c2c(NCc3ccccc3)[nH]c(=O)n(O)c2=O)cc1`: the IC50 is 0.054 µM in data set [1], 10 µM in data set [2] and more than 100 µM in data set [3]. Besides, in data set [4], the EC50 is 8.5 µM. The molecule further showed a CC50 in data set [5] of more than 100 µM.

Regarding `O=C(NCc1ccccc1F)c1c(Nc2ccc(-c3ccccc3)cc2)[nH]c(=O)n(O)c1=O`, the IC50 is 0.04 µM in data set [1], more than 10 µM in data set [2] and more than 100 µM in data set [3].

For `O=C(Nc1ccc(F)cc1)c1c(NCc2ccccc2)[nH]c(=O)n(O)c1=O`, the IC50 in data set [1] was found to be 0.019 µM; in data set [2], 10 µM; in data set [3] it was 71 µM. The EC50 in data set [4] was more than 20 µM. The molecule also gave a CC50 in data set [5] of more than 100 µM.

`O=C(NCc1cccc(F)c1)c1c(Nc2ccc(-c3ccccc3)cc2)[nH]c(=O)n(O)c1=O`: the IC50 is 0.049 µM in data set [1], more than 10 µM in data set [2] and more than 100 µM in data set [3]. Besides, in data set [4], the EC50 was determined as 6.3 µM. Further, in data set [5], the CC50 is more than 100 µM.

As for `O=C(Nc1ccc(-c2ccc(F)cc2)cc1)c1c(Nc2ccc(-c3ccccc3)cc2)[nH]c(=O)n(O)c1=O`, the results for the IC50 in data set [1], in data set [2] and in data set [3] were 0.97 µM, 1.6 µM and more than 100 µM, respectively.

Regarding `O=C(NCc1ccccc1)c1c(NCc2ccccc2)[nH]c(=O)n(O)c1=O`, the IC50 in data set [1] was 0.032 µM; in data set [2], more than 10 µM; in data set [3], 0.14 µM. Further, the EC50 in data set [4] is 1.4 µM. In data set [5], this molecule gave a CC50 of more than 100 µM.

As to `O=C(NCc1ccc(F)cc1F)c1c(Nc2ccc(-c3ccccc3)cc2)[nH]c(=O)n(O)c1=O`, the IC50 in data set [1] is 0.077 µM; in data set [2] it was 8.6 µM; in data set [3], more than 100 µM. Moreover, the EC50 in data set [4] was 1.5 µM. Further, the CC50 in data set [5] is more than 100 µM.

For the molecule `O=C(Nc1ccc(C(F)(F)F)cc1)c1c(Nc2ccccc2)[nH]c(=O)n(O)c1=O`, the IC50 in data set [1] was found to be 0.038 µM; in data set [2], 8.1 µM; in data set [3], 9.5 µM. Also, the EC50 in data set [4] was found to be 3.5 µM. Also, the CC50 in data set [5] was more than 100 µM.

`O=C(Nc1ccccc1)c1c(Nc2ccccc2)[nH]c(=O)n(O)c1=O`: the IC50 in data set [1] was 0.016 µM; in data set [2] it was more than 10 µM; in data set [3] it was 1.5 µM. The EC50 in data set [4] amounted to 6.6 µM. For the same molecule, in data set [5], the CC50 was more than 100 µM.

On to `O=C(Nc1ccccc1)c1c(NCc2ccc(-c3ccccc3)cc2)[nH]c(=O)n(O)c1=O`, for which the IC50 in data set [1] is 0.047 µM; in data set [2], more than 10 µM; in data set [3], more than 100 µM. In data set [4], the EC50 is more than 20 µM.

Consider `COc1ccc(-c2ccc(NC(=O)c3c(Nc4ccc(-c5ccccc5)cc4)[nH]c(=O)n(O)c3=O)cc2)cc1`, for which the IC50 was 1.2 µM in data set [1], 1.4 µM in data set [2] and more than 100 µM in data set [3].

Consider `Cc1ccc(NC(=O)c2c(Nc3ccccc3)[nH]c(=O)n(O)c2=O)cc1`, for which the IC50 in data set [1] was 0.03 µM; in data set [2], more than 10 µM; in data set [3], 2.6 µM. Also, in data set [4], the EC50 was determined as 4.5 µM. This molecule showed a CC50 in data set [5] of more than 100 µM.

On to `O=C(Nc1cccc2ccccc12)c1c(NCc2ccccc2)[nH]c(=O)n(O)c1=O`, for which the IC50 in data set [1] is 0.057 µM; in data set [2] it was more than 10 µM; in data set [3] it was 21 µM. For the same molecule, the EC50 in data set [4] is more than 20 µM. The CC50 in data set [5] was more than 100 µM.

Broadly, the IC50 is the point on the concentration scale where inhibition reaches its midpoint. By EC50 is commonly meant the concentration at which the effect is half-maximal. Usually CC50 stands for the concentration giving 50% cytotoxicity. Higher therefore signals better tolerance by the cells.
